The values below come from ChEMBL document CHEMBL1123791, “3'-substituted 2',3'-dideoxynucleoside analogues as potential anti-HIV (HTLV-III/LAV) agents” (J Med Chem, 1987).

Bounds are passed on as bounds.

Data set [1] concerns MT4. Briefly: Protection was determined by evaluation of cluster morphology and reclustering properties in […] MT-4 cells at 0.2 uM concentration. In kind it is functional, Homo sapiens.
Data set [2] has as its system ATH-8 cell line. Briefly: Protection of ATH8 cells against the cytopathic effect of HIV. In kind it is functional. The settings on record: Homo sapiens, read-out: ED50 (the source's name).
For data set [3], the system named is MT4. Description: Toxicity was determined by evaluation of cluster morphology and reclustering properties in mock infected MT-4 cells at 5 uM concentration. In kind it is cell-based. The settings on record: human, mt4, 5 µM. The method, boiled down:
(§1)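 Mock-infected MT4 cells were seeded at 2.5×10^5 cells/mL with compound at 125–0.00032 µM and cultured 5 days at 37 °C. Cluster morphology was scored microscopically, then cells were dispersed by pipetting and reclustering read after 4 h. Scoring: ++ >90%, + 10–40%, − <10% toxicity.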

For data set [4], the system named is MT4. Description: Protection was determined by evaluation of cluster morphology and reclustering properties in […] MT-4 cells at 5 uM concentration. In kind it is functional, Homo sapiens. The method, boiled down: (§2)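 MT4 cells infected with HIV (300 CCID50/well) were seeded at 2.5×10^5 cells/mL with compound at 125, 5, 0.2, 0.008 or 0.00032 µM and kept 5 days at 37 °C. Clusters were scored microscopically, dispersed by pipetting, and reclustering assessed after 4 h at 37 °C. Scoring: +++ >90% protection.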

For data set [5], the system named is MT4. Briefly: Toxicity was determined by evaluation of cluster morphology and reclustering properties in mock infected MT-4 cells at 125 uM concentration; Range is 10-40. The class given is cell-based. Particulars: human, mt4, 125 µM. The method, boiled down:
as §1

Data set [6] concerns MT4. Briefly: Protection was determined by evaluation of cluster morphology and reclustering properties in mock infected MT-4 cells at 125 uM concentration. The class given is functional, Homo sapiens. Particulars: in the assay text read “HIV infected” for “mock infected”. The method, boiled down:
as §2

Data set [7] has as its system MT4. Briefly: Toxicity was determined by evaluation of cluster morphology and reclustering properties in mock infected MT-4 cells at 0.2 uM concentration. In kind it is cell-based. The settings on record: human, mt4, 0.2 µM.
Data set [8] deals with ATH-8 cell line. Briefly: Required dose to reduce viability of normal uninfected ATH8 cells. The class given is functional. The settings on record: Homo sapiens, read-out: ID50 (the source's name).
Data set [9] deals with MT4. Description: Toxicity was determined by evaluation of cluster morphology and reclustering properties in mock infected MT-4 cells at 125 uM concentration. The settings on record: human, mt4, 125 µM. In kind it is cell-based.
In data set [10] the test system is MT4. Description: Protection was determined by evaluation of cluster morphology and reclustering properties in […] MT-4 cells at 5 uM concentration; Range is 10-40. In kind it is functional, Homo sapiens. The method, boiled down:
as §2

For data set [11], the system named is MT4. Description: Protection was determined by evaluation of cluster morphology and reclustering properties in […] MT-4 cells at 0.2 uM concentration; Range is 40-60. The class given is functional, Homo sapiens. The method, boiled down: as §2
The subject of data set [12] is MT4. Briefly: Protection was determined by evaluation of cluster morphology and reclustering properties in […] at 0.008 uM concentration. The class given is functional, Homo sapiens.
The nature of data set [13]: Therapeutic index (Ratio = ID50/ED50).
Data set [14] relates to MT4. Briefly: Toxicity was determined by evaluation of cluster morphology and reclustering properties in mock infected MT-4 cells at 0.00032 uM concentration. In kind it is cell-based. Particulars: human, mt4, 0.00032 µM. The method, boiled down: as §1
In data set [15] the test system is MT4. Briefly: Toxicity was determined by evaluation of cluster morphology and reclustering properties in mock infected MT-4 cells at 0.008 uM concentration. In kind it is cell-based. Particulars: human, mt4, 0.008 µM. The method, boiled down:
as §1

On to `Cc1cn([C@H]2C[C@@H](OS(C)(=O)=O)[C@@H](CO)O2)c(=O)[nH]c1=O`, for which the Protection with MT4 [1] is below 10%; with MT4 [4], below 10%; with MT4 [6], above 90%. Besides, the EC50 in the data set with ATH-8 cell line [2] is above 100 µM. Also, the results for the Toxicity in the data set on MT4 [3], in the data set on MT4 [5] and in the data set with MT4 [7] were below 10%, 10% and below 10%, respectively. Besides, in the data set on ATH-8 cell line [8], the IC50 was above 100 µM.

`Cc1cn([C@H]2C[C@H](OS(C)(=O)=O)[C@@H](CO)O2)c(=O)[nH]c1=O`: the Toxicity in the data set with MT4 [9], in the data set on MT4 [3] and in the data set on MT4 [7] was below 10% in each case. The Protection with MT4 [10] is reported as 10%; in the data set on MT4 [1], below 10%; with MT4 [6], above 90%. For the same compound, the EC50 with ATH-8 cell line [2] was above 100 µM. For the same compound, the IC50 in the data set on ATH-8 cell line [8] was above 100 µM.

As for `Nc1ccn([C@H]2C=C[C@@H](CO)O2)c(=O)n1`, the Toxicity in the data set with MT4 [9] was above 90%; in the data set on MT4 [3] it was below 10%; with MT4 [7], below 10%. Also, the EC50 with ATH-8 cell line [2] is 0.3 µM. Further, the Protection in the data set on MT4 [4] was above 90%; with MT4 [11], 40%; in the data set on MT4 [12], below 10%. The IC50 in the data set with ATH-8 cell line [8] is 30 µM. Further, the selectivity ratio in data set [13] amounted to 100.

`CCSC1CC(n2cc(C)c(=O)[nH]c2=O)OC1CO` (stereo not drawn): the Toxicity in the data set with MT4 [9] is on record as above 90%; in the data set on MT4 [3] it was below 10%; with MT4 [7], below 10%. For the same compound, the Protection with MT4 [10] is given as 10%; in the data set with MT4 [1] it was below 10%; with MT4 [12], below 10%. Besides, the EC50 in the data set with ATH-8 cell line [2] was above 100 µM. For the same compound, the IC50 in the data set on ATH-8 cell line [8] came to 100 µM. Moreover, the selectivity ratio in [13] was below 1.

As for `CNc1nc(=O)n(C2CC(N=[N+]=[N-])C(CO)O2)cc1C` (stereo not drawn), the Toxicity with MT4 [9], with MT4 [3] and in the data set with MT4 [7] was below 10% each time. Moreover, the results for the Protection in the data set on MT4 [10], in the data set on MT4 [1] and in the data set with MT4 [6] were 10%, below 10% and above 90%, respectively. In the data set with ATH-8 cell line [2], the EC50 is above 100 µM. Also, in the data set on ATH-8 cell line [8], the IC50 is above 100 µM.

As to `Nc1ncnc2c1ncn2[C@H]1C=C[C@@H](CO)O1`, the Toxicity in the data set with MT4 [9] is reported as above 90%; in the data set with MT4 [14], below 10%; with MT4 [3], below 10%; in the data set with MT4 [15], below 10%; in the data set with MT4 [7], below 10%. Also, the Protection in the data set on MT4 [1], in the data set with MT4 [4] and in the data set on MT4 [6] was below 10% each time. The EC50 with ATH-8 cell line [2] is 40 µM. Also, in the data set with ATH-8 cell line [8], the IC50 worked out at 52 µM. Moreover, in data set [13], the selectivity ratio was 1.3.

Regarding `CCc1cn(C2CCC(CO)O2)c(=O)[nH]c1=O` (stereo not drawn), the Toxicity in the data set on MT4 [9], with MT4 [3], with MT4 [15] and in the data set on MT4 [7] was below 10% in each case. Also, the Protection in the data set on MT4 [1], in the data set with MT4 [4], in the data set on MT4 [6] and in the data set with MT4 [12] was below 10% throughout.

For the compound `Nc1ncnc2c1ncn2[C@H]1C[C@H](O)[C@@H](CO)O1` [DEOXYADENOSINE], the Protection with MT4 [1], with MT4 [4] and in the data set on MT4 [6] was below 10% throughout. In addition, the EC50 with ATH-8 cell line [2] is above 100 µM. Further, the Toxicity in the data set on MT4 [3] is given as below 10%; in the data set on MT4 [5], 10%; with MT4 [7] it was below 10%. Further, the IC50 with ATH-8 cell line [8] was above 100 µM.

With `Nc1ccn([C@H]2CC[C@@H](CO)O2)c(=O)n1` [ZALCITABINE], the results for the Toxicity in the data set on MT4 [9], in the data set on MT4 [3] and in the data set with MT4 [7] were above 90%, below 10% and below 10%, respectively. Moreover, in the data set with ATH-8 cell line [2], the EC50 was 0.2 µM. The Protection with MT4 [4] is on record as above 90%; in the data set with MT4 [11], 40%; in the data set with MT4 [12], below 10%. For the same compound, in the data set with ATH-8 cell line [8], the IC50 came out at 35 µM. For the same compound, in [13], the selectivity ratio came to 175.
